Test results from ChEMBL document CHEMBL1154740, “Efficient microwave combinatorial synthesis of novel indolic arylpiperazine derivatives as serotoninergic ligands” (Eur J Med Chem, 2010).

How the values were obtained:
[1] = target: 5-hydroxytryptamine receptor 2A (Rattus norvegicus, UniProt P14842); assay: Displacement of [3H]ketanserin from 5HT2A in Sprague-Dawley rat brain cortex by liquid scintillation counting
Outline: (§1)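 Frontal cortex of male Sprague–Dawley rats (180–220 g), in 50 mM Tris-HCl, 0.5 mM EDTA, 10 mM MgCl2, pH 7.4, plus 0.1% ascorbate and pargyline. Triplicate 2.0 mL assays: 5-HT2A with 5 mg tissue and 0.4 nM [3H]ketanserin; 5-HT2C with 10 mg tissue and 1 nM [3H]mesulergine. 15 min at 37 °C, PEI-soaked filters. IC50 from six concentrations converted to Ki (Cheng–Prusoff).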

[2] = target: T1, 5-hydroxytryptamine receptor 2C (Rattus norvegicus, UniProt P08909); assay: Displacement of [3H]mesulergine from 5HT2C in Sprague-Dawley rat brain cortex by liquid scintillation counting; outline: as §1
T1 sequence (P08909 whole entry): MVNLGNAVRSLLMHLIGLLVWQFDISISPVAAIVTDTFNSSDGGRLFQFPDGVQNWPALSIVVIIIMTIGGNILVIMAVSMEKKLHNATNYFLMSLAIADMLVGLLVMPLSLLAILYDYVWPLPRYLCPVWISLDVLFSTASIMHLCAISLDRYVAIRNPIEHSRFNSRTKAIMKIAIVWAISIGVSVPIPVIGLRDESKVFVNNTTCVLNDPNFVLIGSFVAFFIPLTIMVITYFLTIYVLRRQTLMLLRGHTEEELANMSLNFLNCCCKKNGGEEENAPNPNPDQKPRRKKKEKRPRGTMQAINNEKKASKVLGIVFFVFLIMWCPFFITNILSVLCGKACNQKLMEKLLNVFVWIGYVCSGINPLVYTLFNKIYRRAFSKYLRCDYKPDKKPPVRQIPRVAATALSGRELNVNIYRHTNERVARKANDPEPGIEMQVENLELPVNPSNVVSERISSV

[3] = target: T2, 5-hydroxytryptamine receptor 1A (Rattus norvegicus, UniProt P19327); assay: Displacement of [3H]8OH-DPAT from 5HT1A in Sprague-Dawley rat brain cortex by liquid scintillation counting
T2 sequence (P19327 whole entry): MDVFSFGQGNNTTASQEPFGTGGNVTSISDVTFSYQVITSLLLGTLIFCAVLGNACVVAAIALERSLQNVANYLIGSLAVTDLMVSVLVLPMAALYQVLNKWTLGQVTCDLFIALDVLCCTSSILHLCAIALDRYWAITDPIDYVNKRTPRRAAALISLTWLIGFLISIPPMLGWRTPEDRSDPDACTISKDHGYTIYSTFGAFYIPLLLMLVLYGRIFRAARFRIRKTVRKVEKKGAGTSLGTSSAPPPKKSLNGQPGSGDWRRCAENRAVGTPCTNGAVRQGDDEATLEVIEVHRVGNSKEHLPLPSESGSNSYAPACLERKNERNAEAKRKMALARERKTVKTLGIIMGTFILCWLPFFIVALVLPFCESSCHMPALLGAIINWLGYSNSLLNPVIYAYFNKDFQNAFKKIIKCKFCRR
Outline: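 Male Sprague–Dawley rat (180–220 g) cerebral cortex membranes, washed and preincubated 10 min at 37 °C, in Tris–HCl pH 7.7 with pargyline, 4 mM CaCl2, 0.1% ascorbate. [3H]-8-OH-DPAT at 0.1 nM final, 30 min at 37 °C, GF/B filtration. Nonspecific binding defined with 5-HT. Six concentrations in triplicate; IC50 converted to Ki by Cheng–Prusoff using Scatchard KD.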

D(2) dopamine receptor = D(2) dopamine receptor (Rattus norvegicus, UniProt P61169); assay: Displacement of [3H]spiperone from dopamine D2 in rat striatum by liquid scintillation counting
Outline: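 Striatal membranes (3 mg fresh tissue) in Tris–HCl with NaCl, KCl, CaCl2, MgCl2, ascorbic acid and pargyline, pH 7.1 at 37 °C. Incubated with [3H]spiperone at 0.4 nM final for 15 min at 37 °C, then filtered on GF/B. Nonspecific binding defined with (+)-butaclamol. IC50 converted to Ki by Cheng–Prusoff.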

D(1A) dopamine receptor = D(1A) dopamine receptor (Rattus norvegicus, UniProt P18901); assay: Displacement of [3H]SCH23390 from dopamine D1 in rat striatum by liquid scintillation counting
Outline: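 Rat corpora striata membranes in 50 mM Tris–HCl with 120 mM NaCl, 5 mM KCl, 2 mM CaCl2, 1 mM MgCl2, 0.1% ascorbic acid, pargyline, pH 7.1 at 37 °C; 3 mg fresh tissue per tube. [3H]SCH-23390 at 0.4 nM final, 15 min at 37 °C, GF/B filtration. Nonspecific binding defined with piflutixol. Ki from IC50 via Cheng–Prusoff.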

[4] = target: T3, Adrenergic receptor alpha-1 (Rattus norvegicus, UniProt P15823+P23944+P43140); assay: Displacement of [3H]prozosine from alpha1 adrenergic receptor in rat brain cortex by liquid scintillation counting; assay type: tissue-based
T3 sequence (P15823 whole entry): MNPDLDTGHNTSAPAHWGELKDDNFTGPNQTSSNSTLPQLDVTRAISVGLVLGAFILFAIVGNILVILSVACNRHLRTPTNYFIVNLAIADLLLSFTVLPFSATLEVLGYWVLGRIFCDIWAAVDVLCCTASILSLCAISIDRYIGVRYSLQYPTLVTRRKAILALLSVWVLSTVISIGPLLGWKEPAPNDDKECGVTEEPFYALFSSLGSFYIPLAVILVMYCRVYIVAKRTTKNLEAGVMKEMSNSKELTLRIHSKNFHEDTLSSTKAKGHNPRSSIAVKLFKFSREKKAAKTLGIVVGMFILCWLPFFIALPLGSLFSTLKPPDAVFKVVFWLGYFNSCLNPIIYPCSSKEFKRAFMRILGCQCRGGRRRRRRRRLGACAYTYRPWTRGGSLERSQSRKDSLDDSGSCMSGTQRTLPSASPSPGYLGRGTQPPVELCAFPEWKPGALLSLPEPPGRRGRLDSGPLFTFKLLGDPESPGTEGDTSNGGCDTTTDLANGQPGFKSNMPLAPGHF
T3 sequence (P23944 whole entry): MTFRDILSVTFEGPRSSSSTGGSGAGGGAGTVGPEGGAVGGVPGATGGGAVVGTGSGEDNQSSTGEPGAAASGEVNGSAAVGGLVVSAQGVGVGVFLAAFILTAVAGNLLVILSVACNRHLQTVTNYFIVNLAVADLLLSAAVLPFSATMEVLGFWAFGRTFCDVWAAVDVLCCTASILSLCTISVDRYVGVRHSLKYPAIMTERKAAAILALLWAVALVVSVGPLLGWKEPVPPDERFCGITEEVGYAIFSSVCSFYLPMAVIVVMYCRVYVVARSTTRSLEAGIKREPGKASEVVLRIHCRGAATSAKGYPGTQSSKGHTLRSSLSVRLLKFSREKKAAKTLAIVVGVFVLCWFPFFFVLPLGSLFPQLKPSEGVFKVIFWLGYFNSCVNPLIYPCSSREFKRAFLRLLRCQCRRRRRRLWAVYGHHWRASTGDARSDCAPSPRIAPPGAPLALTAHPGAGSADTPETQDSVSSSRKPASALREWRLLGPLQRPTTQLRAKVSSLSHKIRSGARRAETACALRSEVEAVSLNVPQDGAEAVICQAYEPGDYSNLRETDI
T3 sequence (P43140 whole entry): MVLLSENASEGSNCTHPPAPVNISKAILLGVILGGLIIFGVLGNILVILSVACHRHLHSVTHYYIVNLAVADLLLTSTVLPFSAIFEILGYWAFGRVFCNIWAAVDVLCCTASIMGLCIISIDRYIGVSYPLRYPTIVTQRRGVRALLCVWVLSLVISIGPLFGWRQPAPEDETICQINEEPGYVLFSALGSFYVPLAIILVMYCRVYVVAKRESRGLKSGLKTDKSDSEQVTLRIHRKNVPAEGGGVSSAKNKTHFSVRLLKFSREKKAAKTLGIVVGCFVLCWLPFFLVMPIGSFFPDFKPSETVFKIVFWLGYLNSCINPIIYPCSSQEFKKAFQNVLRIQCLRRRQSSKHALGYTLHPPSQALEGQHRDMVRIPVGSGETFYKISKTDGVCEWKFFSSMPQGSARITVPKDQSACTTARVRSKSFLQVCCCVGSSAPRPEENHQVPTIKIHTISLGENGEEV
Outline: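 Brain cortex membranes (10 mg fresh tissue) in 50 mM Tris–HCl pH 7.4 at 25 °C. [3H]prazosin at 0.4 nM final, incubated 30 min at 25 °C, GF/B filtration. Nonspecific binding with […]. Ki from IC50 via Cheng–Prusoff.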

[5] = target: T4, Adrenergic receptor alpha-2 (Rattus norvegicus, UniProt P22086+P19328+P22909); assay: Displacement of [3H]yohimbine from alpha2 adrenergic receptor in rat brain cortex by liquid scintillation counting; assay type: tissue-based
T4 sequence (P22086 whole entry): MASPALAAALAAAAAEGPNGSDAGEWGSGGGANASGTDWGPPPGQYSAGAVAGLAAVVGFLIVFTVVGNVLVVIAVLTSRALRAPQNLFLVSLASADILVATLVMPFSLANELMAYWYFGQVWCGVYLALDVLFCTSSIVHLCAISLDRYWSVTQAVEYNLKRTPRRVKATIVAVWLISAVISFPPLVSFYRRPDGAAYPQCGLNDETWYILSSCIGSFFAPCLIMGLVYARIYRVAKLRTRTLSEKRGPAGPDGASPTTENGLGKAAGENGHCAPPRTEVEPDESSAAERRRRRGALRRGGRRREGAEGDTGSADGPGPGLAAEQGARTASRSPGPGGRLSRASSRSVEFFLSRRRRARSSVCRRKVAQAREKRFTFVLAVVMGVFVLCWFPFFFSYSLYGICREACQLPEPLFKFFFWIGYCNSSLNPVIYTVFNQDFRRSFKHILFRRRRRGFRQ
T4 sequence (P19328 whole entry): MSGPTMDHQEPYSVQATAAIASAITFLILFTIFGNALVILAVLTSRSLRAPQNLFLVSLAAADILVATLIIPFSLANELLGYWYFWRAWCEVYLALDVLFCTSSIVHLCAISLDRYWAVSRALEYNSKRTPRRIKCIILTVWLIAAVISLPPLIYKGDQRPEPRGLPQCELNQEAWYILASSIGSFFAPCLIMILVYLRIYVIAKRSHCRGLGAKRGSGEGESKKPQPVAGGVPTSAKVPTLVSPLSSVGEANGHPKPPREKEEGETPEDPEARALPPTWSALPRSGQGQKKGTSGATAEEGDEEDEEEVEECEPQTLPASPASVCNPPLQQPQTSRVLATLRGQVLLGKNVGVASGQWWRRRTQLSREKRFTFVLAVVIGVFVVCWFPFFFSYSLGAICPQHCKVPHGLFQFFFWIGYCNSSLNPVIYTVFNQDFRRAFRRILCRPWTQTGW
T4 sequence (P22909 whole entry): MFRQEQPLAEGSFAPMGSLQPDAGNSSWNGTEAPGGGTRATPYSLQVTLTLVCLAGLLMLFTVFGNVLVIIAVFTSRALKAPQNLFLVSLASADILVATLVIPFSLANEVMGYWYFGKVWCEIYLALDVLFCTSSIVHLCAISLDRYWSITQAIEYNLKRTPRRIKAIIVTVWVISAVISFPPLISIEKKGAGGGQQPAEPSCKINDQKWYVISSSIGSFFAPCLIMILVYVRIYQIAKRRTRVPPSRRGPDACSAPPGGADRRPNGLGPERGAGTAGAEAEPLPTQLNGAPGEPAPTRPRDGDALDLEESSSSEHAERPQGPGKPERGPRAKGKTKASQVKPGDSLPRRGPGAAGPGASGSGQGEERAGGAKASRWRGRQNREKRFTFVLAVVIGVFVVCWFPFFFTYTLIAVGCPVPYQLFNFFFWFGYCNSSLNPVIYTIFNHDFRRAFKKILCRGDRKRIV
Outline: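 Cortical membranes prepared in 5 mM Tris–HCl/5 mM EDTA pH 7.3, washed three times; 10 mg fresh tissue per tube. [3H]yohimbine at 1 nM final, 30 min at 25 °C, GF/B filtration, washed with Tris–HCl/EDTA pH 7.5. Nonspecific binding defined with […]. IC50 converted to Ki by Cheng–Prusoff.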

Sequence of D(1A) dopamine receptor (P18901 whole entry): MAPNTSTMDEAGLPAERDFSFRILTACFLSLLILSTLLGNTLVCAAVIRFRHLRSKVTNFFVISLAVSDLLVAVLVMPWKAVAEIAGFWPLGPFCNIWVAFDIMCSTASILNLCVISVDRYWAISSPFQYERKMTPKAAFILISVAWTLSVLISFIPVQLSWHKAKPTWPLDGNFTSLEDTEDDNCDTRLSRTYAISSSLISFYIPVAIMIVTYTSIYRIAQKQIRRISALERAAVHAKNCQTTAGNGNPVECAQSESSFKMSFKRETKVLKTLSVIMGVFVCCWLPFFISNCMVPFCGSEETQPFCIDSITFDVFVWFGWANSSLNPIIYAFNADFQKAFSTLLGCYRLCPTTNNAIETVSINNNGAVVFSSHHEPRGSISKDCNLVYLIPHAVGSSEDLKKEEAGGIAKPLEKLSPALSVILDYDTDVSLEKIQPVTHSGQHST
Sequence of 5-hydroxytryptamine receptor 2A (P14842 whole entry): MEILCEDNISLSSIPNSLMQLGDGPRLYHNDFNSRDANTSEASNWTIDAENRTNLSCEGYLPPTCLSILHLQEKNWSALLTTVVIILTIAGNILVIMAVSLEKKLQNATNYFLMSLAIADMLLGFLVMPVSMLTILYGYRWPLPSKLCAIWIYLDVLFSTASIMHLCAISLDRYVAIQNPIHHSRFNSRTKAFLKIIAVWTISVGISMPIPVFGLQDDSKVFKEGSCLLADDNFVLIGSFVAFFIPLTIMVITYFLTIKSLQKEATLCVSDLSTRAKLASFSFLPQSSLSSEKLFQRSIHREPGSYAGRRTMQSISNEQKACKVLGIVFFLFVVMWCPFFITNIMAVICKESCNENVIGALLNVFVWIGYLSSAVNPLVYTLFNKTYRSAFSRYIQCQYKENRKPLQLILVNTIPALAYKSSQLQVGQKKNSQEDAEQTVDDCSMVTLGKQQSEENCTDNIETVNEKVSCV
Sequence of D(2) dopamine receptor (P61169 whole entry): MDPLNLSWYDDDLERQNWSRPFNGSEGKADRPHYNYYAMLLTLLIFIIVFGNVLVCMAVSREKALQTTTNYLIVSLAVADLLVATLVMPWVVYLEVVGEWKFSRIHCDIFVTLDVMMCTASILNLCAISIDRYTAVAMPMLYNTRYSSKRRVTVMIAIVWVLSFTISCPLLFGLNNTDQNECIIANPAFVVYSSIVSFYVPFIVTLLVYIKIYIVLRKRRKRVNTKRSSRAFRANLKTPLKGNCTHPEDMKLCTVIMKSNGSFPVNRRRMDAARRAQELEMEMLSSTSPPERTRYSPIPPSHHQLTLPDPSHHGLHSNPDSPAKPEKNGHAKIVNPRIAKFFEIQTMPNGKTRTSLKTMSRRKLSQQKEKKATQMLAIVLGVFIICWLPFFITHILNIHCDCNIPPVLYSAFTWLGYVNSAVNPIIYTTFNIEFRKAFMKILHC

Row | SMILES | Ki ([1]; read-out: Ki) [nM] | Ki ([2]; read-out: Ki) [nM] | Ki ([3]; read-out: Ki) [nM] | also measured
1 | CCOC(=O)c1cc2cc(OCCCN3CCN(c4ccc(OC)cc4)CC3)ccc2[nH]1 | 10000 | 50.4 | 10000 | Ki (D(2) dopamine receptor): Not Active; Ki (D(1A) dopamine receptor): Not Active; Ki [4]: 514 nM; Ki [5]: 6480 nM
2 | CCOC(=O)c1cc2cc(OCCCN3CCN(c4cccc(C(F)(F)F)c4)CC3)ccc2[nH]1 | 3610 | – | 35.8 | Ki [2]: Not Active
3 | CCOC(=O)c1cc2cc(OCCCN3CCN(c4ccccc4C)CC3)ccc2[nH]1 | – | – | – | Ki [1]: Not Active; Ki [2]: Not Active
4 | CCOC(=O)c1cc2cc(OCCCN3CCN(c4ccccc4C#N)CC3)ccc2[nH]1 | – | – | – | Ki [1]: Not Active; Ki [2]: Not Active
5 | CCOC(=O)c1cc2cc(OCCCN3CCN(c4ccc(Cl)cc4)CC3)ccc2[nH]1 | – | 45.1 | 14 | –
6 | CCOC(=O)c1cc2cc(OCCCN3CCN(c4ccc(Cl)c(Cl)c4)CC3)ccc2[nH]1 | – | 10000 | 10000 | Ki [1]: Not Active
7 | CCOC(=O)c1cc2cc(OCCCN3CCN(Cc4ccc5c(c4)OCO5)CC3)ccc2[nH]1 | 26.1 | 43.6 | 10000 | Ki (D(2) dopamine receptor): Not Active; Ki (D(1A) dopamine receptor; read-out: Ki): 10000 nM; Ki [4]: 338 nM; Ki [5]: 231 nM
8 | CCOC(=O)c1cc2cc(OCCCN3CCN(c4ccccc4Cl)CC3)ccc2[nH]1 | 537 | 39.7 | 10000 | –

Further compounds by falling Ki ([2]; read-out: Ki), results first:

Row | Ki ([1]; read-out: Ki) [nM] | Ki ([2]; read-out: Ki) [nM] | Ki ([3]; read-out: Ki) [nM] | SMILES | also measured
9 | 452 | 309 | – | CCOC(=O)c1cc2cc(OCCCN3CCN(C(=O)c4ccco4)CC3)ccc2[nH]1 | Ki [3]: Not Active
10 | 10000 | 247 | – | CCOC(=O)c1cc2cc(OCCCN3CCN(c4ccc([N+](=O)[O-])cc4)CC3)ccc2[nH]1 | Ki [3]: Not Active
11 | 344 | 104 | – | CCOC(=O)c1cc2cc(OCCCN3CCN(c4ccccn4)CC3)ccc2[nH]1 | Ki [3]: Not Active
12 | – | 1.28 | 39 | CCOC(=O)c1cc2cc(OCCCN3CCN(c4cccc(Cl)c4)CC3)ccc2[nH]1 | Ki (D(2) dopamine receptor): Not Active; Ki (D(1A) dopamine receptor; read-out: Ki): 1070 nM; Ki [4]: 32.9 nM; Ki [5]: 1350 nM
